Source: ChEMBL document CHEMBL3085721, “Nonhydrolyzable ATP analogues as selective inhibitors of human NPP1: a combined computational/experimental study” (J Med Chem, 2013)
Activity calls are given as the source filed them. No cut-off for these calls is given here.

Legend:
[1] = target: T1, Ectonucleotide pyrophosphatase/phosphodiesterase family member 3 (Homo sapiens) (UniProt O14638); assay: Inhibition of NPP3 in human HTB-85 cells assessed as production of p-nitrophenol using pnp-TMP at 100 uM measured after 20 mins by spectrophotometry; assay type: cell-based
T1 sequence (whole entry): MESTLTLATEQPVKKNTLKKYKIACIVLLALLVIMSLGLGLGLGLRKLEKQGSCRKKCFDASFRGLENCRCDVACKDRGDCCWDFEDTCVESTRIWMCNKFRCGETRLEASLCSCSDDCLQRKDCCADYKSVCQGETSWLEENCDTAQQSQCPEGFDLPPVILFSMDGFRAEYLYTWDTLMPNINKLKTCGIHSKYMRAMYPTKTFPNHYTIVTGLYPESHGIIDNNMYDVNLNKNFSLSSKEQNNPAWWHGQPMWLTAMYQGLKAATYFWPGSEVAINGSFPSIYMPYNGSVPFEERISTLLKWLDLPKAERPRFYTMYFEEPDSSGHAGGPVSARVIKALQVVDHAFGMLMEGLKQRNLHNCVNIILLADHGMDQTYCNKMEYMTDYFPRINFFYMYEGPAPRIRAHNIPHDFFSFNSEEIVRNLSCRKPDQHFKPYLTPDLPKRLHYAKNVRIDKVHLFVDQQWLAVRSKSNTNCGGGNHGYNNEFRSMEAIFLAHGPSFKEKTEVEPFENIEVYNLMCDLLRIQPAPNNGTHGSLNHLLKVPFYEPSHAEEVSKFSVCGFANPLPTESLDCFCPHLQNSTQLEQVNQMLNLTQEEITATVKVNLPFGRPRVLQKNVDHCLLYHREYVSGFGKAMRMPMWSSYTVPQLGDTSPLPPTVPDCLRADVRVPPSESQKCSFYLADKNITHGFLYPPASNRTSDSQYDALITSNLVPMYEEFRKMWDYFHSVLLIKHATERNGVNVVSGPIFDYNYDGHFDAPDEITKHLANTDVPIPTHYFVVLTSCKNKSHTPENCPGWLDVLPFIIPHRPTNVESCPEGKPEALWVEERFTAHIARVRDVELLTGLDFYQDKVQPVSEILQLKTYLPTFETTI
In short: (§1)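 Intact osteocarcinoma HTB85 (SaOS-2) cells in 24-well plates, 0.5 mL incubation mixture, analogue and pnp-TMP each at 100 μM. After 20 min an aliquot was read for p-nitrophenol at 410 nm. Substrate alone set as 100%. Mean ± SD of three experiments in triplicate.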

[2] = target: T2, Ectonucleotide pyrophosphatase/phosphodiesterase family member 1 (Homo sapiens) (UniProt P22413); assay: Inhibition of NPP1 in human HTB-85 cells assessed as production of p-nitrophenol using pnp-TMP at 100 uM measured after 20 mins by spectrophotometry; assay type: cell-based; in short: as §1
T2 sequence (whole entry): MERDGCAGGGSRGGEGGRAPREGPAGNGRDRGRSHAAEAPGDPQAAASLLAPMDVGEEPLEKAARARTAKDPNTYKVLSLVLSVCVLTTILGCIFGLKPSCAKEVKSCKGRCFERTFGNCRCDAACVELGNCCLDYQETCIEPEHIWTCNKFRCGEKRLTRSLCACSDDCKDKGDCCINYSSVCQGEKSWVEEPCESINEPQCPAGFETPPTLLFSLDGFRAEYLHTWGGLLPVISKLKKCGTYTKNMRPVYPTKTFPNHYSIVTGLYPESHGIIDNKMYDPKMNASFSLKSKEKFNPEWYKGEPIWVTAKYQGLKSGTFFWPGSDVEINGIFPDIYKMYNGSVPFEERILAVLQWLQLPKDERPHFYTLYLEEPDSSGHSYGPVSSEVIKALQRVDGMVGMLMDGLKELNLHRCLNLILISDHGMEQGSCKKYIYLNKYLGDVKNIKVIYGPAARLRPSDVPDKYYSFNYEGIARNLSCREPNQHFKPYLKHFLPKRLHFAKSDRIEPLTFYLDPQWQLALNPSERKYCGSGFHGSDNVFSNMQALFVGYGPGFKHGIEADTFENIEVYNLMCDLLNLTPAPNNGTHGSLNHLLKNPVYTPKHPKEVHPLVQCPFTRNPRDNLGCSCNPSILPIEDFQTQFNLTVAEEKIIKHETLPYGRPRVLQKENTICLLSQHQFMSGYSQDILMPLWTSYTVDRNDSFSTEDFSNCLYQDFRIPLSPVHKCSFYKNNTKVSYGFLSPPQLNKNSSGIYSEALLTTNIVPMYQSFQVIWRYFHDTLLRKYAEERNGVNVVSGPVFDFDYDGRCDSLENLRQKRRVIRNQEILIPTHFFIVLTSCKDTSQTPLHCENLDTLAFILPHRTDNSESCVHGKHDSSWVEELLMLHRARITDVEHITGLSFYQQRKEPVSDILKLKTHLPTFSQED

[3] = target: T2, Ectonucleotide pyrophosphatase/phosphodiesterase family member 1 (Homo sapiens); assay: Inhibition of human NPP1 expressed in COS7 cells assessed as production of p-nitrophenol using pnp-TMP as the substrate preincubated at 100 uM for 3 mins before substrate addition measured after 15 mins […]; assay type: cell-based; details: COS-7
In short: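 Crude extracts of COS-7 cells transiently transfected with human NPP1 or NPP3, preincubated 3 min at 37 °C in 1 mM CaCl2, 140 mM NaCl, 5 mM KCl, 50 mM Tris pH 8.5 with analogue at 100 μM. Reaction started with 100 μM pnp-TMP; p-nitrophenol at 410 nm after 15 min. Activity without analogue set as 100%. Mean ± SD of 3−6 experiments in triplicate.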

[4] = target: T3, Ectonucleoside triphosphate diphosphohydrolase 3 (Homo sapiens) (UniProt O75355); assay: Inhibition of human NTPDase3 assessed as amount of inorganic phosphate released using ATP as the substrate preincubated at 100 uM for 3 mins before substrate addition after 15 mins by malachite green reagent method
T3 sequence (whole entry): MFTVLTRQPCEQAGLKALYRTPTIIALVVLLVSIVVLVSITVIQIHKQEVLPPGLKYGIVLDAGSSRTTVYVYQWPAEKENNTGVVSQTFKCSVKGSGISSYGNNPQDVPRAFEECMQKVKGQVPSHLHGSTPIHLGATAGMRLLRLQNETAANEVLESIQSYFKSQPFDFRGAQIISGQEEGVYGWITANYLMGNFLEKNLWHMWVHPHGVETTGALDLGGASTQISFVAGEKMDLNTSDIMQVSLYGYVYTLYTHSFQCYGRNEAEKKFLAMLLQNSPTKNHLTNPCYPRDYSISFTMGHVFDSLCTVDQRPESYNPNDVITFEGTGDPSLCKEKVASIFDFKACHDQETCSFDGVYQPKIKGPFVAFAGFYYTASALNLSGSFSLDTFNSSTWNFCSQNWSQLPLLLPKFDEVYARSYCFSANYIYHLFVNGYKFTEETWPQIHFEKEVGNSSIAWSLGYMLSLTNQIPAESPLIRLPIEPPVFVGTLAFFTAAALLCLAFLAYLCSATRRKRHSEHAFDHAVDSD
In short: (§2)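 Crude extracts of COS-7 cells transiently transfected with human NTPDase1, -2, -3 or -8, preincubated 3 min at 37 °C in Tris-Ringer medium pH 7.4 with analogue (final 100 μM). Started with 100 μM ATP, stopped after 15 min with malachite green; released Pi read at 630 nm. ATP alone set as 100%. Mean ± SD of 3−6 experiments in triplicate.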

[5] = target: T4, Ectonucleoside triphosphate diphosphohydrolase 1 (Homo sapiens) (UniProt P49961); assay: Inhibition of human NTPDase1 assessed as amount of inorganic phosphate released using ATP as the substrate preincubated at 100 uM for 3 mins before substrate addition after 15 mins by malachite green reagent method; in short: as §2
T4 sequence (whole entry): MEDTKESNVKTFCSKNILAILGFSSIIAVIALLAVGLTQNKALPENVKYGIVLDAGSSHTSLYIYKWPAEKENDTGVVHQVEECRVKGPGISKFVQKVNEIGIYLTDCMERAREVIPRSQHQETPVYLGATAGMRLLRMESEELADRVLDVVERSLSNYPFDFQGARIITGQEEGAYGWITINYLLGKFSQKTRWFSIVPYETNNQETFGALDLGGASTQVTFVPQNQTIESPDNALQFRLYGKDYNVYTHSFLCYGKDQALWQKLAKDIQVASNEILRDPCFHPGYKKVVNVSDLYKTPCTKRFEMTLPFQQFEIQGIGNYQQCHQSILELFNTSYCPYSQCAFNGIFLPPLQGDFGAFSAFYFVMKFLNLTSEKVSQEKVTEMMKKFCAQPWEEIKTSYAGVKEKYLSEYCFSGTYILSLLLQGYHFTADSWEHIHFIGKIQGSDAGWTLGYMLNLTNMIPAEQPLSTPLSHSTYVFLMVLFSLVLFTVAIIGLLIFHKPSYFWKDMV

[6] = target: T5, Ectonucleoside triphosphate diphosphohydrolase 8 (Homo sapiens) (UniProt Q5MY95); assay: Inhibition of human NTPDase8 assessed as amount of inorganic phosphate released using ATP as the substrate preincubated at 100 uM for 3 mins before substrate addition after 15 mins by malachite green reagent method; in short: as §2
T5 sequence (whole entry): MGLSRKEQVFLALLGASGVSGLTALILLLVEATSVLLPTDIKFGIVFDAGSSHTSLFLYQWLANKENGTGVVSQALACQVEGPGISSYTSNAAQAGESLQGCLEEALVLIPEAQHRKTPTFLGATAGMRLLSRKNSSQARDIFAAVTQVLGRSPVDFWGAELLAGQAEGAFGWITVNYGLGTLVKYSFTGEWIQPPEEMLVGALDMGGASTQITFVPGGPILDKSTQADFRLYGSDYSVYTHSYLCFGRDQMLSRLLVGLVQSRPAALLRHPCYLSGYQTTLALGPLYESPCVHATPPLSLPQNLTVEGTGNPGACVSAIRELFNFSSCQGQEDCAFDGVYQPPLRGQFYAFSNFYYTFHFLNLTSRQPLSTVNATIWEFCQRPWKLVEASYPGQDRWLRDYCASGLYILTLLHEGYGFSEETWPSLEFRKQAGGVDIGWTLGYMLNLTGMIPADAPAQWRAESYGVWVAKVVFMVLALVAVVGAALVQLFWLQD

[7] = target: T2, Ectonucleotide pyrophosphatase/phosphodiesterase family member 1 (Homo sapiens); assay: Competitive inhibition of human NPP1 expressed in COS7 cells assessed as production of p-nitrophenol using pnp-TMP as the substrate preincubated at 25 to 100 uM for 3 mins before substrate addition measured after 15 mins by Dixon/Cornish Bowden method; assay type: cell-based; details: COS-7
In short: (§3)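 Crude protein extract from COS-7 cells transiently transfected with human NPP1 (sonicated, debris cleared at 300g), preincubated 3 min at 37 °C with inhibitor (0, 25, 50, 100 μM) in 1 mM CaCl2, 140 mM NaCl, 5 mM KCl, 50 mM Tris pH 8.5. pnp-TMP (25, 50, 100 μM) added; p-nitrophenol read at 410 nm after 15 min. Ki,app and inhibition type from Dixon and Cornish-Bowden plots, three independent experiments.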

[8] = target: T6, Ectonucleotide pyrophosphatase/phosphodiesterase family member 1 (Homo sapiens, UniProt P22413); assay: Mixed type inhibition of human NPP1 expressed in COS7 cells assessed as production of p-nitrophenol using pnp-TMP as the substrate preincubated for 3 mins before substrate addition measured after 15 mins by Dixon/Cornish Bowden method; assay type: cell-based, COS-7; details: read-out: Ki(app); in short: as §3
T6 sequence (P22413 whole entry): T2 sequence (whole entry)

[9] = target: T7, Ectonucleoside triphosphate diphosphohydrolase 2 (Homo sapiens) (UniProt Q9Y5L3); assay: Inhibition of human NTPDase2 assessed as amount of inorganic phosphate released using ATP as the substrate preincubated at 100 uM for 3 mins before substrate addition after 15 mins by malachite green reagent method; in short: as §2
T7 sequence (whole entry): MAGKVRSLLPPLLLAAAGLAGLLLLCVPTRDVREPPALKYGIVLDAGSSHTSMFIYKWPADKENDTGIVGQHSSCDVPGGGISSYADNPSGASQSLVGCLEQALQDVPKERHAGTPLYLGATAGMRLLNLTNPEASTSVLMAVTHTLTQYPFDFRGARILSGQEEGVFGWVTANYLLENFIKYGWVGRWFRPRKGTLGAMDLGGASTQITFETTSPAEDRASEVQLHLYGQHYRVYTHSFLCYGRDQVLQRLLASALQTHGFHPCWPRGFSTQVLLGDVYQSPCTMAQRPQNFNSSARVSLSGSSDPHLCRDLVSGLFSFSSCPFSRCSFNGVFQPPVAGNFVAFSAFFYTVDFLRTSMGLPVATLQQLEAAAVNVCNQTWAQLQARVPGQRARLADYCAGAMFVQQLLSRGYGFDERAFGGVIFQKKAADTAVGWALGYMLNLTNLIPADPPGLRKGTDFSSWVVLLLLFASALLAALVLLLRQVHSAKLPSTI

| Structure (SMILES) | inhibition [1] [%] | inhibition [2] [%] | inhibition [3] [%] | inhibition [4] [%] | inhibition [5] [%] | inhibition [6] [%] | inhibition [7] | Ki [8] [µM] | inhibition [9] [%] |
| --- | --- | --- | --- | --- | --- | --- | --- | --- | --- |
| B[P@](=O)(OC[C@H]1O[C@@H](n2cnc3c(N)ncnc32)[C@H](O)[C@@H]1O)OP(=O)(O)C(Cl)(Cl)P(=O)(O)O | 41 | 41 | 90 | – | – | – | Active | 28 | – |
| B[P@@](=O)(OC[C@H]1O[C@@H](n2cnc3c(N)nc(SC)nc32)[C@H](O)[C@@H]1O)OP(=O)(O)CP(=O)(O)O | – | – | 80 | < 18 | < 18 | < 18 | – | – | < 18 |
| CSc1nc(N)c2ncn([C@@H]3O[C@H](COP(=O)(O)OP(=O)(O)C(F)(F)P(=O)(O)O)[C@@H](O)[C@H]3O)c2n1 | 41 | 41 | 90 | – | – | – | Active | 37 | – |
| CSc1nc(N)c2ncn([C@@H]3O[C@H](COP(=O)(O)OP(=O)(O)CP(=O)(O)O)[C@@H](O)[C@H]3O)c2n1 | – | – | 66 | < 18 | < 18 | < 18 | – | – | < 18 |

The next lines start with the values.

| inhibition [1] [%] | inhibition [2] [%] | inhibition [3] [%] | inhibition [4] [%] | inhibition [5] [%] | inhibition [6] [%] | inhibition [7] | Ki [8] [µM] | inhibition [9] [%] | Structure (SMILES) |
| --- | --- | --- | --- | --- | --- | --- | --- | --- | --- |
| 41 | 41 | 90 | – | – | – | – | – | – | B[P@](=O)(OC[C@H]1O[C@@H](n2cnc3c(N)nc(SC)nc32)[C@H](O)[C@@H]1O)OP(=O)(O)C(Cl)(Cl)P(=O)(O)O |
| 90 | 90 | 90 | 50 | 50 | – | – | – | – | B[P@@](=O)(OC[C@H]1O[C@@H](n2cnc3c(N)nc(SC)nc32)[C@H](O)[C@@H]1O)OP(=O)(O)C(Cl)(Cl)P(=O)(O)O |
| 41 | 41 | 90 | 50 | – | 30 | – | – | – | B[P@](=O)(OC[C@H]1O[C@@H](n2cnc3c(N)nc(SC)nc32)[C@H](O)[C@@H]1O)OP(=O)(O)C(F)(F)P(=O)(O)O |
